Test results as given in ChEMBL document CHEMBL1124186, “Synthesis and evaluation of tylosin-related macrolides modified at the aldehyde function: a new series of orally effective antibiotics” (1988).
Values after ≈ are worked out from the molar mass of the structure shown.

Assays:
Streptococcus pyogenes [1] = assay: Activity against Streptococcus pyogenes C203 when administered orally; type: functional; details: po
How it was run: (§1)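 Mouse protection test: infected mice were dosed twice, at 1 and 5 h postinfection, either subcutaneously or orally. […] The result is expressed as ED50 in mg/kg × 2.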

Streptococcus pyogenes [2] = assay: Activity against Streptococcus pyogenes C203 when administered sc; type: functional; how it was run: as §1
Streptococcus pyogenes [3] = assay: Antimicrobial activity against Streptococcus pyogenes C203; type: functional
[4] = test system: Fusobacterium necrophorum; assay: In vitro antimicrobial activity against anaerobic bacteria usobacterium necrophorum 6054A; type: functional
[5] = test system: Peptoniphilus asaccharolyticus; assay: In vitro antimicrobial activity against anaerobic bacteria peptococcus asaccharolyticus 1302; type: functional
Bacteroides fragilis [6] = assay: In vitro antimicrobial activity against anaerobic bacteria bacteroides fragilis 111; type: functional
Clostridium septicum = assay: In vitro antimicrobial activity against anaerobic bacteria clostridium septicum 1128; type: functional
Streptococcus [7] = assay: In vitro antimicrobial activity against aerobic bacteria Streptococcus D 9960; type: functional
Anaerococcus prevotii = assay: In vitro antimicrobial activity against anaerobic bacteria peptococcus prevoti 1281; type: functional
Chlamydia trachomatis = assay: In vitro antimicrobial activity against chlamydia trachomatis.; type: functional
Staphylococcus aureus [8] = assay: In vitro antimicrobial activity against aerobic bacteria Staphylococcus aureus V135; type: functional
Staphylococcus aureus [9] = assay: In vitro antimicrobial activity against Staphylococcus aureus X1; type: functional
Enterococcus faecium = assay: In vitro antimicrobial activity against Streptococcus faecium X66; type: functional, streptococcus fae-cium
Streptococcus [10] = assay: In vitro antimicrobial activity against aerobic bacteria Streptococcus D 8043; type: functional
Streptococcus pneumoniae [11] = assay: In vitro antimicrobial activity against Streptococcus pneumoniae; type: functional
Staphylococcus aureus [12] = assay: In vitro antimicrobial activity against aerobic bacteria Staphylococcus aureus V41; type: functional
Clostridioides difficile = assay: In vitro antimicrobial activity against anaerobic bacteria Clostridium difficile 2994; type: functional
Phocaeicola vulgatus = assay: In vitro antimicrobial activity against anaerobic bacteria bacteroides vulgatus 1211; type: functional
[13] = test system: Prevotella melaninogenica; assay: In vitro antimicrobial activity against anaerobic bacteria bacteroides melaninogenicus 1856,; type: functional
Bacteroides fragilis [14] = assay: In vitro antimicrobial activity against anaerobic bacteria bacteroides fragilis 1936B,; type: functional
Cutibacterium acnes = assay: In vitro antimicrobial activity against anaerobic bacteria propionibacterium acnes 79; type: functional
Streptococcus [15] = assay: In vitro antimicrobial activity against aerobic bacteria Streptococcus B 5; type: functional
Clostridium perfringens = assay: In vitro antimicrobial activity against anaerobic bacteria clostridium perfringens 81,; type: functional
Bacteroides fragilis [16] = assay: In vitro antimicrobial activity against anaerobic bacteria bacteroides fragilis 1877; type: functional
Staphylococcus aureus [17] = assay: In vitro antimicrobial activity against aerobic bacteria Staphylococcus aureus 513E; type: functional
Streptococcus pneumoniae [18] = assay: In vivo effective dose against experimental infections in mice Streptococcus pneumoniae park when administered sc; type: functional
Haemophilus influenzae [19] = assay: In vitro antimicrobial activity against aerobic bacteria Haemophilus influenzae 465; type: functional
[20] = test system: Staphylococcus epidermidis; assay: In vitro antimicrobial activity against Staphylococcus epidermidis EPI1; type: functional
[21] = test system: Prevotella melaninogenica; assay: In vitro antimicrobial activity against anaerobic bacteria bacteroides melaninogenicus 2736; type: functional
Streptococcus pneumoniae [22] = assay: In vivo effective dose against experimental infections in mice Streptococcus pneumoniae park when administered orally; type: functional; details: po
Haemophilus influenzae [23] = assay: In vitro antimicrobial activity against aerobic bacteria Haemophilus influenzae 76; type: functional
[24] = In vitro antimicrobial activity against anaerobic bacteria peptostreptococcus intermedius 1264; type: functional
Eikenella corrodens = assay: In vitro antimicrobial activity against anaerobic bacteria bacteroides corrodens 1874; type: functional
[25] = test system: Peptostreptococcus anaerobius; assay: In vitro antimicrobial activity against anaerobic bacteria eubacterium peptostreptococcus anaerobius 1428,; type: functional
Streptococcus [26] = assay: In vitro antimicrobial activity against aerobic bacteria Streptococcus D 2041; type: functional
Haemophilus influenzae [27] = assay: In vitro antimicrobial activity against Haemophilus influenzae.; type: functional
Streptococcus pyogenes [28] = assay: In vivo effective dose against experimental infections in rodent caused by Streptococcus pyogenes C203 when administered sc; type: functional
[29] = test system: Staphylococcus epidermidis; assay: In vitro antimicrobial activity against aerobic bacteria Streptococcus epi 270; type: functional
Staphylococcus aureus [30] = assay: In vitro antimicrobial activity against aerobic bacteria Staphylococcus aureus V140,; type: functional
Collinsella aerofaciens = assay: In vitro antimicrobial activity against anaerobic bacteria eubacterium aerofaciens 1235; type: functional
Staphylococcus aureus [31] = assay: In vitro antimicrobial activity against aerobic bacteria Staphylococcus aureus X400; type: functional
Streptococcus [32] = assay: In vitro antimicrobial activity against aerobic bacteria Streptococcus B 14; type: functional
Haemophilus influenzae [33] = assay: In vitro antimicrobial activity against aerobic bacteria Haemophilus influenzae MX366,; type: functional
[34] = test system: Haemophilus parainfluenzae; assay: In vitro antimicrobial activity against aerobic bacteria Haemophilus parainfluenzae 9796; type: functional
Streptococcus pyogenes [35] = assay: In vivo effective dose against experimental infections in rodent caused by Streptococcus pyogenes C203 when administered orally; type: functional; details: po
[36] = test system: Bacteroides thetaiotaomicron; assay: In vitro antimicrobial activity against anaerobic bacteria bacteroides thetaiotaomicron 1438; type: functional
Streptococcus pyogenes [37] = assay: In vitro antimicrobial activity against Streptococcus pyogenes C203; type: functional
Fusobacterium = assay: In vitro antimicrobial activity against anaerobic bacteria fusobacterium symbiosum 1470; type: functional
Streptococcus pneumoniae [38] = assay: In vitro antimicrobial activity against aerobic bacteria Streptococcus pneumoniae B1-438; type: functional, streptococcus pneum
[39] = test system: Staphylococcus epidermidis; assay: In vitro antimicrobial activity against aerobic bacteria Streptococcus epi 222; type: functional
Streptococcus pyogenes [40] = assay: Effective dose against Streptococcus pyogenes C203 when administered sc; type: functional; how it was run: as §1

## CC[C@H]1OC(=O)C[C@@H](O)[C@H](C)[C@@H](O[C@@H]2O[C@H](C)[C@@H](OC(C)=O)[C@H](N(C)C)[C@H]2OC(C)=O)[C@@H](CCOc2ccccc2)C[C@@H](C)C(=O)/C=C/C(C)=C/[C@@H]1CO[C@@H]1O[C@H](C)[C@@H](O)[C@@H](OC)[C@H]1OC
Streptococcus pyogenes [1]
  ED50: 16 mg/kg
Streptococcus pyogenes [2]
  ED50: 2.9 mg/kg
Streptococcus pyogenes [3]
  MIC: 0.5 µg/mL (≈ 0.535 µM)

## CC[C@H]1OC(=O)C[C@@H](O)[C@H](C)[C@@H](O[C@@H]2O[C@H](C)[C@@H](O)[C@H](N(C)C)[C@H]2O)[C@@H](CCOc2ccc(-c3ccccc3)cc2)C[C@@H](C)C(=O)/C=C/C(C)=C/[C@@H]1CO[C@@H]1O[C@H](C)[C@@H](O)[C@@H](OC)[C@H]1OC
[4]
  MIC: 4 µg/mL (≈ 4.32 µM)
[5]
  MIC: < 0.5 µg/mL
Bacteroides fragilis [6]
  MIC: 4 µg/mL (≈ 4.32 µM)
Clostridium septicum
  MIC: < 0.5 µg/mL
Streptococcus [7]
  MIC: 0.5 µg/mL (≈ 0.54 µM)
Anaerococcus prevotii
  MIC: 1 µg/mL (≈ 1.08 µM)
Chlamydia trachomatis
  MIC: > 2 µg/mL
Staphylococcus aureus [8]
  MIC: 0.25 µg/mL (≈ 0.27 µM)
Staphylococcus aureus [9]
  MIC: 0.5 µg/mL (≈ 0.54 µM)
Enterococcus faecium
  MIC: 0.5 µg/mL (≈ 0.54 µM)
Streptococcus [10]
  MIC: 0.25 µg/mL (≈ 0.27 µM)
Streptococcus pneumoniae [11]
  MIC: 0.25 µg/mL (≈ 0.27 µM)
Staphylococcus aureus [12]
  MIC: 0.25 µg/mL (≈ 0.27 µM)
Clostridioides difficile
  MIC: < 0.5 µg/mL
Phocaeicola vulgatus
  MIC: < 0.5 µg/mL
[13]
  MIC: < 0.5 µg/mL
Bacteroides fragilis [14]
  MIC: 4 µg/mL (≈ 4.32 µM)
Cutibacterium acnes
  MIC: < 0.5 µg/mL
Streptococcus [15]
  MIC: 2 µg/mL (≈ 2.16 µM)
Clostridium perfringens
  MIC: < 0.5 µg/mL
Bacteroides fragilis [16]
  MIC: 2 µg/mL (≈ 2.16 µM)
Staphylococcus aureus [17]
  MIC: 0.25 µg/mL (≈ 0.27 µM)
Streptococcus pneumoniae [18]
  ED50: > 20 mg/kg
Haemophilus influenzae [19]
  MIC: 16 µg/mL (≈ 17.3 µM)
[20]
  MIC: 0.5 µg/mL (≈ 0.54 µM)
[21]
  MIC: < 0.5 µg/mL
Streptococcus pneumoniae [22]
  ED50: 37 mg/kg
Haemophilus influenzae [23]
  MIC: 16 µg/mL (≈ 17.3 µM)
[24]
  MIC: < 0.5 µg/mL
Eikenella corrodens
  MIC: 2 µg/mL (≈ 2.16 µM)
[25]
  MIC: < 0.5 µg/mL
Streptococcus [26]
  MIC: 0.5 µg/mL (≈ 0.54 µM)
Haemophilus influenzae [27]
  MIC: 16 µg/mL (≈ 17.3 µM)
Streptococcus pyogenes [28]
  ED50: > 10 mg/kg
[29]
  MIC: 128 µg/mL (≈ 138 µM)
Staphylococcus aureus [30]
  MIC: 0.25 µg/mL (≈ 0.27 µM)
Collinsella aerofaciens
  MIC: < 0.5 µg/mL
Staphylococcus aureus [31]
  MIC: 0.25 µg/mL (≈ 0.27 µM)
Streptococcus [32]
  MIC: 1 µg/mL (≈ 1.08 µM)
Haemophilus influenzae [33]
  MIC: 16 µg/mL (≈ 17.3 µM)
[34]
  MIC: 32 µg/mL (≈ 34.6 µM)
Streptococcus pyogenes [35]
  ED50: 25 mg/kg
[36]
  MIC: 2 µg/mL (≈ 2.16 µM)
Streptococcus pyogenes [37]
  MIC: 0.25 µg/mL (≈ 0.27 µM)
Fusobacterium
  MIC: 2 µg/mL (≈ 2.16 µM)
Streptococcus pneumoniae [38]
  MIC: 32 µg/mL (≈ 34.6 µM)
[39]
  MIC: 0.12 µg/mL (≈ 0.13 µM)

## CC[C@H]1OC(=O)C[C@@H](O)[C@H](C)[C@@H](O[C@@H]2O[C@H](C)[C@@H](O[C@H]3C[C@@](C)(O)[C@@H](O)[C@H](C)O3)[C@H](N(C)C)[C@H]2O)[C@@H](C)C[C@@H](C)C(=O)/C=C/C(C)=C/[C@@H]1CO[C@@H]1O[C@H](C)[C@@H](O)[C@@H](O)[C@H]1OC [DEFORMYLMACROCIN]
Staphylococcus aureus [9]
  MIC: 2 µg/mL (≈ 2.29 µM)
Enterococcus faecium
  MIC: 128 µg/mL (≈ 146 µM)
Streptococcus pneumoniae [11]
  MIC: 64 µg/mL (≈ 73.2 µM)
[20]
  MIC: 2 µg/mL (≈ 2.29 µM)
Streptococcus pyogenes [3]
  MIC: 2 µg/mL (≈ 2.29 µM)
Streptococcus pyogenes [40]
  ED50: > 10 mg/kg
Haemophilus influenzae [27]
  MIC: > 128 µg/mL
Streptococcus pyogenes [28]
  ED50: > 10 mg/kg
Streptococcus pyogenes [37]
  MIC: 2 µg/mL (≈ 2.29 µM)

## CC[C@H]1OC(=O)C[C@@H](O)[C@H](C)[C@@H](O[C@@H]2O[C@H](C)[C@@H](O)[C@H](N(C)C)[C@H]2O)[C@@H](CCOc2ccc(Oc3ccccc3)cc2)C[C@@H](C)C(=O)/C=C/C(C)=C/[C@@H]1CO[C@@H]1O[C@H](C)[C@@H](O)[C@@H](OC)[C@H]1OC
Staphylococcus aureus [9]
  MIC: 0.5 µg/mL (≈ 0.531 µM)
Enterococcus faecium
  MIC: 0.5 µg/mL (≈ 0.531 µM)
Streptococcus pneumoniae [11]
  MIC: 0.25 µg/mL (≈ 0.265 µM)
Streptococcus pneumoniae [18]
  ED50: > 20 mg/kg
[20]
  MIC: 0.5 µg/mL (≈ 0.531 µM)
Streptococcus pneumoniae [22]
  ED50: 38 mg/kg
Haemophilus influenzae [27]
  MIC: 16 µg/mL (≈ 17 µM)
Streptococcus pyogenes [28]
  ED50: > 10 mg/kg
Streptococcus pyogenes [35]
  ED50: 29 mg/kg
Streptococcus pyogenes [37]
  MIC: 0.25 µg/mL (≈ 0.265 µM)
